Results: ChEMBL document CHEMBL1138493, “Synthesis and modeling of new benzofuranone histone deacetylase inhibitors that stimulate tumor suppressor gene expression” (J Med Chem, 2009)
Activity calls are given as the source filed them. The rule behind the calls is not given here.

What was measured:
NCI-H661 [1] = assay: Antiproliferative activity against human NCI-H661 cells after 48 hrs by XTT assay; type: functional, cell-based; conditions: NCI-H661, 48 h
NCI-H661 [2] = assay: Increase in E-cadherin mRNA expression in human NCI-H661 cells at 300 nM by qRT-PCR relative to control; type: functional
NCI-H661 [3] = assay: Increase in semaphoring 3F mRNA expression in human NCI-H661 cells at 300 nM by qRT-PCR relative to control; type: functional
[4] = target: Histone deacetylase (Homo sapiens) (UniProt Q13547+O15379+Q9UBN7+Q92769+Q9UQL6+Q8WUI4+Q9BY41+Q96DB2+P56524+Q9UKV0+Q969S8); assay: Inhibition of HDAC in human NCI-H661 cells assessed as induction of histone H4 acetylation at 3 uM after 6 hrs by Western blot analysis; type: cell-based
Procedure, shortened: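 NCI-H661 cells exposed to compound for 6 h, then lysed and probed by Western blot for acetylated histone H4, with tubulin acetylation blotted alongside. Blots shown are representative of three independent experiments.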

| IC50 (NCI-H661 [1]) | Activity [4] | Compound | fold change (FC) (NCI-H661 [2]) | fold change (FC) (NCI-H661 [3]) |
| --- | --- | --- | --- | --- |
| 100 nM |  | CC(/C=C/C(=O)NO)=C\[C@@H](C)C(=O)c1ccc(N(C)C)cc1 [TRICHOSTATIN] | 50 | 4 |
|  | Active | CC(/C=C/C(=O)NO)=C\C1(C)Oc2ccccc2C1=O (centres undefined) |  |  |
